Reference: ChEMBL document CHEMBL3774327, “Design, synthesis, and analysis of antagonists of GPR55: Piperidine-substituted 1,3,4-oxadiazol-2-ones” (Bioorg Med Chem Lett, 2016)
pIC50: −log10 of the molar value.

Tests used:
Format in all cases: cell-based
[1] = Antagonist activity at HA-epitope tagged GRP55E expressed with GFP-tagged beta-arr2 in human U2OS cells assessed as LPI-stimulated redistribution of beta-arr2 preincubated for 15 mins by beta-arrestin translocation assay
[2] = target: G-protein coupled receptor 55 (Homo sapiens, UniProt Q9Y2T6); test: Antagonist activity at beta-galactosidase fragment-fused GRP55 (unknown origin) over-expressed with N-terminal deletion beta-galactosidase mutant-tagged beta-arr2 in […] cells assessed as inhibition of LPI induced beta-arrestin activity preincubated for 30 mins by PathHunter chemiluminescent complementation assay; conditions: cho-k1; for pIC50: read-out: IC50
Method in brief: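 Inhibition of LPI-induced β-arrestin activity was quantitated by chemiluminescence. Concentration-response curves were run in triplicate against 6 μM LPI, and IC50 was derived with 95% confidence intervals.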

[3] = Antagonist activity at GRP55E (unknown origin) over-expressed with GFP-tagged beta-arr2 in human U2OS cells assessed as inhibition of LPI induced beta-arrestin recruitment preincubated for 30 mins by beta-arrestin recruitment assay

Sequence of G-protein coupled receptor 55 (Q9Y2T6 whole entry, looked up, stated change not applied, the tested form may be a part): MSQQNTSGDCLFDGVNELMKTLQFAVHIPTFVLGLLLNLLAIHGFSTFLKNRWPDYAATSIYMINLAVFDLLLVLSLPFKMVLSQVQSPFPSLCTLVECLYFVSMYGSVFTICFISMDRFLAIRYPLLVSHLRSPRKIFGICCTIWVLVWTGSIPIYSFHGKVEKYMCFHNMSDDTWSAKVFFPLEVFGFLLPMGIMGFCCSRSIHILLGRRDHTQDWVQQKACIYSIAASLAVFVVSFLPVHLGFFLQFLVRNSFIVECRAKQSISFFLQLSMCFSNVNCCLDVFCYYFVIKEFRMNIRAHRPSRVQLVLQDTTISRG

Cc1cc(C)c2nc(-c3ccccn3)cc(C(=O)Nc3ccc(S(=O)(=O)Nc4onc(C)c4C)cc3)c2c1
pIC50 [1]: 6.66

Cc1ccc(C2(C(=O)N3CCC(n4nc(-c5ccccc5)oc4=O)CC3)CC2)cc1
pIC50 [1]: 5.96

Cc1nc(N2CCN(C(=O)c3ccco3)CC2)c2c3c(sc2n1)CCCC3
pIC50 [1]: 6.15

O=C(N1CCC(n2nc(-c3ccccc3)oc2=O)CC1)C1(c2ccc(Cl)cc2)CC1
pIC50 [2]: 6.19

O=C(N1CCC(n2nc(-c3ccccc3)oc2=O)CC1)C1(c2ccccc2)CC1
pIC50 [2]: 4.92

COc1ccc(C2(C(=O)N3CCC(n4nc(-c5ccccc5)oc4=O)CC3)CC2)cc1
IC50 [2]: ND(Insoluble)

O=C(N1CCC(n2nc(-c3ccccc3)oc2=O)CC1)C1(c2ccc(Cl)cc2Cl)CC1
pIC50 [2]: 5.60

O=C(N1CCC(n2nc(-c3cccnc3)oc2=O)CC1)C1(c2ccccc2)CC1
pIC50 [2]: 6.38

COc1ccc(-c2nn(C3CCN(C(=O)C4(c5ccccc5)CC4)CC3)c(=O)o2)cc1
pIC50 [2]: 5.15

COc1ccc(-c2nn(C3CCN(C(=O)C4(c5ccc(OC)cc5)CC4)CC3)c(=O)o2)cc1
IC50 [2]: ND(Insoluble)

O=C(N1CCC(n2nc(-c3cccc(C(F)(F)F)c3)oc2=O)CC1)C1(c2ccccc2)CC1
pIC50 [3]: < 4.82

O=C(N1CCC(n2nc(-c3cccs3)oc2=O)CC1)C1(c2ccccc2)CC1
pIC50 [3]: < 4.82

COc1ccc(C2(C(=O)N3CCC(n4nc(-c5ccc(C(F)(F)F)cc5)oc4=O)CC3)CC2)cc1
pIC50 [2]: 5.74

O=C(c1cccc2ccccc12)N1CCC(n2nc(-c3ccccc3)oc2=O)CC1
pIC50 [3]: < 4.82

O=C(N1CCC(n2nc(-c3ccco3)oc2=O)CC1)C1(c2ccccc2)CC1
pIC50 [3]: < 4.82

O=C(N1CCC(n2nc(-c3ccc(C(F)(F)F)cc3)oc2=O)CC1)C1(c2ccccc2)CC1
IC50 [2]: ND(Insoluble)

Cc1ccc(C2(C(=O)N3CCC(n4nc(-c5ccccc5)oc4=O)CC3)CC2(C)C)cc1 (racemic)
pIC50 [2]: 6.11
